SMILES strings stand for the structures. Activity calls are given as the source filed them.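 Rule for the calls, unless noted: active = a full or partial loss of lipid-probe fluorescence in the fish gall bladder, intestine or both, judged by eye; inactive = no fluorescence loss, or compound toxic to the fish.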

Assay [1] can be described thus: inhibitors of TNFa-induced NFkB p65 translocation, primary screen, imaging, HUVEC, MLSMR starter and 10KST1 sets (AID 438;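 active = inhibition above 20% together with a positive visual image hit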;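 note: compound added about 3h40 before a 20 min TNFalpha stimulation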;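 for inhibition: signal is the nuclear over cytoplasmic p65 intensity ratio per well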). The following applies: HUVEC TNFa-induced p65 nuclear translocation; cell count: measured here: nuclei count (cytotoxicity indicator), at 2.08 µM; inhibition: at 2 µM, stronger effect = higher value, 0% TNFa-plus-vehicle, 100% no-TNFa wells.
The nature of assay [2]: endothelial E-selectin expression blockers – imaging, HUVEC, immunofluorescence, MLSMR starter and 10KST1 sets, primary screen (AID 487;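 active = visually confirmed hit in the image check and inhibition above 20%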;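 for inhibition: signal is fraction of cell area covered by stained E-selectin grains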;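 for nuclei count: 100% = median nuclei count of all wells on the same plate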). To be noted: HUVEC TNFalpha-induced E-selectin immunofluorescence imaging, at 2 µM; inhibition: stronger effect = higher value; nuclei count: measured here: cell number, toxicity.
Assay [3] can be described thus: Primary imaging screen for DUSP6 inhibitors that restore phospho-Erk in transfected HeLa cells, chemical complementation (AID 609;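 active = compounds giving at least 50% inhibition in the cell-based MKP-3 phosphatase rescue imaging test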;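 for inhibition: phospho-Erk level distribution per well compared with pooled transfected vehicle control wells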). To be noted: HeLa MKP-3 transfected, phospho-Erk imaging KS statistic, at 10 µM, cells stimulated with TPA for 15 min.
The target of assay [4] is Dual specificity protein phosphatase 6 (Homo sapiens) (UniProt Q16828). The assay is described as above. The following applies: HeLa MKP-3 transfected, phospho-Erk imaging KS statistic; at 10 µM; stronger effect = higher value; cells stimulated with TPA for 15 min.
Sequence of Dual specificity protein phosphatase 6 (Homo sapiens) (Q16828 whole entry, looked up): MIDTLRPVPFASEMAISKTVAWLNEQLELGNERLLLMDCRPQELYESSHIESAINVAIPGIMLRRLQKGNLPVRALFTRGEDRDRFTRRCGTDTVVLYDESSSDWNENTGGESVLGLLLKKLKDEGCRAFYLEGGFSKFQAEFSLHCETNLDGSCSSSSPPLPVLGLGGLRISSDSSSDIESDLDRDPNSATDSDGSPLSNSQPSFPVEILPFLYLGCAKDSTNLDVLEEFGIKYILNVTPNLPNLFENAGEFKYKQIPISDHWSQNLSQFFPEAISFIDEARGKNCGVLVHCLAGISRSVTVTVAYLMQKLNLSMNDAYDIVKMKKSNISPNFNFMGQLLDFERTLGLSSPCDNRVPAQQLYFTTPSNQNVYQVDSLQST
Assay [5] addresses Voltage-gated potassium channel subunit beta-2 (Rattus norvegicus) (UniProt P62483). Put plainly: inhibitors of rat Kvbeta2 reductase activity – biochemical, NADPH fluorescence, primary screen (AID 622;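 active = fluorescence slope higher than the sample average by over 3 SD, cut at about -0.22 in these data, passing the limit was not always enough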;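 note: slope of raw intensity against log time taken from 70 to 1610 s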). To be noted: recombinant KvBeta, 4-cyanobenzaldehyde reduction, at 10 µM, stronger effect = higher value.
The target is the same in assay [6]. Kind of assay: enhancers of rat Kvbeta2 NADPH turnover – biochemical, NADPH fluorescence, primary screen (AID 623;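 active = NADPH fluorescence slope more negative than the mean of all samples by about 3 SD, 99.7% confidence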;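 note: fluorescence intensity change per second fitted from 20 to 320 s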). To be noted: Recombinant KvBeta, NADPH fluorescence decrease slope, 10 min; at 10 µM; stronger effect = lower value.
The target of assay [7] is Muscarinic acetylcholine receptor M4 (Homo sapiens) (UniProt P08173). Kind of assay: M4-linked GIRK flux change, two-sided – cell-based, HEK293 M4/GIRK, thallium flux, BTC-AM, M4 allosteric agonist project, primary screen (AID 625;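 active = fluorescence slope after compound addition differing from the mean of all tested samples at 99.7% confidence, mostly higher but some lower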;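 note: thallium influx through GIRK channels coupled to M4 in HEK293 cells with BTC-AM dye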). The following applies: at 10 µM, actives lie on both sides. Summed up:
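assay system = HEK293 cells with M4 receptor and GIRK channels | medium = pH 7.3 thallium assay buffer | doses = 10 µM final, single point | timing = cells overnight at 37 °C, BTC-AM loading 1 h, reads 2 min total | signal = BTC-AM fluorescence, 1 Hz kinetic reads | read-out = post-addition slope, 15–24 s, of baseline-normalized fluorescence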

Assay [8] is described as follows: inhibitors of larval lipid processing in zebrafish, primary screen, whole organism, PED6 fluorescence, gall bladder and intestine (AID 686).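 Note: larvae 5 to 7 days old with five fish per well; signal comes from phospholipase A2 cleavage of quenched PED6 carried via bile; overnight exposure to compound and PED6 before scoring.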 To be noted: Zebrafish larvae PED6 lipid processing, fluorescence scoring; screened at 20 µM (by protocol). In short, it runs like this: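 Also added: quenched phospholipase substrate PED6, 100 nM final, ingested by larvae; System: zebrafish larvae, 5-7 d; Quantity: 5 larvae per well; Compound: 20 µM single dose; Schedule: overnight compound and PED6 incubation; Read-out: visual per-well fluorescence inhibition score; Measured by: By-eye fluorescence microscopy; Medium: E3.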

Assay [9] can be described thus: loss of swimming-algae plug formation – whole organism, Chlamydomonas reinhardtii, WT vs cilia-less mutant, absorbance, 96-well, primary screen (AID 463189;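 active = inhibition at or above 50% relative to wild type and mutant plate controls; inactive = inhibition below 50%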;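 note: 0% = wild type cc124 cells in DMSO and 100% = ciliumless bld1 mutant cells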). The following applies: Chlamydomonas reinhardtii gravitaxis, OD600 absorbance, 2 days; at 10 µM; stronger effect = higher value.
The mark [10] stands for this setting: measured here: cell density z-score.
Where [11] appears, read: measured here: nuclear c-Myc green intensity z-score.
Where [12] appears, read: measured here: nuclear pErk red intensity z-score, stronger effect = higher value.

Sequence of Muscarinic acetylcholine receptor M4 (Homo sapiens) (P08173 whole entry, looked up): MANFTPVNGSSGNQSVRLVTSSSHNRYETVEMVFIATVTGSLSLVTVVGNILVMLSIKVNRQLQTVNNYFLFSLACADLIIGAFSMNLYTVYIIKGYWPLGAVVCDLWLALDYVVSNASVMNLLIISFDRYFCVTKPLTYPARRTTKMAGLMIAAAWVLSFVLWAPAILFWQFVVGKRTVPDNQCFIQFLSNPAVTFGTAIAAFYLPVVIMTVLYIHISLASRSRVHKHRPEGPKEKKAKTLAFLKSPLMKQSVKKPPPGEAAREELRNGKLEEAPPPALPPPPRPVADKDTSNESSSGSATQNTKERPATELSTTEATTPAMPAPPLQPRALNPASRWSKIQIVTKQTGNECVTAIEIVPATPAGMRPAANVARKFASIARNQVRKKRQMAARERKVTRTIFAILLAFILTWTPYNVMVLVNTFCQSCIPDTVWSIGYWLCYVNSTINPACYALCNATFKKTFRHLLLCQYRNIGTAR
Sequence of Voltage-gated potassium channel subunit beta-2 (Rattus norvegicus) (P62483 whole entry, looked up): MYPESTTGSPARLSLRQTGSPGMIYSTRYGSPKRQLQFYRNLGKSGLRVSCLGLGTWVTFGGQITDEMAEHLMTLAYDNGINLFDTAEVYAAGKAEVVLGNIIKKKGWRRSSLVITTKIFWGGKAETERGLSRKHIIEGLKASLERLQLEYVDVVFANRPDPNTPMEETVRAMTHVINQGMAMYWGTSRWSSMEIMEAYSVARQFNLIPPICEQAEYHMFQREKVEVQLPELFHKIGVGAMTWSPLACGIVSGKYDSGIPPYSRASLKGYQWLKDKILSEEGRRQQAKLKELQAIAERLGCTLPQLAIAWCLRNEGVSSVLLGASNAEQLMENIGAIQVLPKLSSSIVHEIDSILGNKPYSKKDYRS

Consider `Cc1ccccc1COc1ccc(/C(O)=C2/C(=O)C(=O)N(CCCn3ccnc3)C2c2ccco2)cc1` (stereo unspecified), for which the cell count in assay [1] was found to be 642. Also, the inhibition – broadly, the relative decrease from the control value, in per cent – in [1] was -2.1% (inactive); in [2] it was -23.1% (inactive); in [4], 9.37% (inactive); in assay [9], 13.6% (inactive). The compound further came in with a nuclei count in assay [2] of 171%. For the same compound, the z-score in [3] (setting [10]) is -1.5; in assay [3] (setting [11]), -0.323; in assay [3] (setting [12]), 2.13. The fluorescence slope is -0.48 (inactive) in [5] and 0.00521 (inactive) in assay [7]. In addition, the NADPH fluorescence slope in assay [6] was -0.00012 (inactive). Also, the result in assay [8] was inactive.
As to `O=S(=O)(c1cccc2nsnc12)N1CCN(C/C=C/c2ccccc2)CC1`, the cell count in [1] amounted to 680. Also, the inhibition in [1] was 3.2% (inactive); in assay [2], 16.6% (inactive); in assay [4], 1.9e-07% (inactive); in assay [9], 45.8% (inactive). In [2], the nuclei count came out at 117%. Besides, the z-score in [3] (setting [10]) was -0.555; in assay [3] (setting [11]), -0.43; in [3] (setting [12]) it was 0.591. In addition, the results for the fluorescence slope in assay [5] and in assay [7] were -0.527 (inactive) and 0.00411 (inactive), respectively. For the same compound, the NADPH fluorescence slope in assay [6] was -5.7e-05 (inactive). The compound was classed as inactive in assay [8].
`COC(=O)CC(=O)Cc1nc(N)nc(Nc2ccc(C)c(C)c2)n1`: the cell count in [1] is 628. For the same compound, the inhibition in [1] was 1.8% (inactive); in assay [2], -16.8% (inactive); in assay [4], -0.233% (inactive); in [9], 1.81% (inactive). In [2], this compound returned a nuclei count of 133%. Further, the values for the z-score in assay [3] (setting [10]), in [3] (setting [11]) and in assay [3] (setting [12]) were 0.15, 0.484 and 0.858, respectively. Also, the values for the fluorescence slope in assay [5] and in assay [7] were -0.442 (inactive) and 0.00526 (inactive), respectively. Moreover, the NADPH fluorescence slope in assay [6] is -3e-05 (inactive). Moreover, in assay [8], the call was inactive.
For `NC(=O)C(c1ccccc1)C1CCCC1` (stereo unspecified), the cell count in assay [1] stood at 603. Moreover, the inhibition is -8.2% (inactive) in assay [1], -33.8% (inactive) in assay [2], -3.95% (inactive) in assay [4] and -3.81% (inactive) in [9]. In assay [2], this compound displayed a nuclei count of 113%. Also, the z-score in assay [3] (setting [10]) is 1.58; in assay [3] (setting [11]) it was -0.32; in assay [3] (setting [12]), -0.629. Besides, the fluorescence slope in [5] is -0.409 (inactive); in assay [7], 0.00443 (inactive). For the same compound, in assay [6], the NADPH fluorescence slope was -4.8e-05 (inactive). Also, the call in [8] was inactive.
Consider `CC(=O)/C=C(\C)NCCNc1c(F)c(F)c(CO)c(F)c1F`, for which the cell count in assay [1] was determined as 570. Besides, the inhibition in assay [1] was -4.3% (inactive); in [2] it was -22.3% (inactive); in assay [4], 1.9e-07% (inactive); in assay [9], 42.2% (inactive). For the same compound, in assay [2], the nuclei count was determined as 145%. Also, the z-score in [3] (setting [10]) is 0.666; in assay [3] (setting [11]), -0.56; in [3] (setting [12]) it was 0.111. Besides, the fluorescence slope in [5] is -0.319 (inactive); in assay [7], 0.00522 (inactive). Besides, the NADPH fluorescence slope in [6] is -1.4e-05 (inactive). The compound was classed as inactive in assay [8].
As for `COC(=O)CSc1nnc(C)c(=O)[nH]1`, the cell count in [1] came to 609. For the same compound, the inhibition in [1] is -15.3% (inactive); in assay [2], -317% (inactive); in assay [4], -7.86% (inactive); in assay [9], -3.96% (inactive). This compound had a nuclei count in [2] of 138%. Also, the figures for the z-score in [3] (setting [10]), in [3] (setting [11]) and in assay [3] (setting [12]) were 0.155, 1.52 and -3.1, respectively. For the same compound, the figures for the fluorescence slope in [5] and in [7] were -0.484 (inactive) and 0.00545 (inactive), respectively. Besides, in assay [6], the NADPH fluorescence slope is -7.4e-05 (inactive). Moreover, the call in assay [8] was inactive.
In the case of `COc1ccc(C(=O)OC(C)CN2CCN(C)CC2)cc1OC` (stereo unspecified), the cell count in [1] stood at 386. Also, the inhibition in assay [1] is 2.6% (inactive); in assay [2], -35.7% (inactive); in assay [4], -11% (inactive); in assay [9] it was 21.4% (inactive). The compound further showed a nuclei count in assay [2] of 154%. The z-score in assay [3] (setting [10]) is -1.91; in [3] (setting [11]), 0.605; in assay [3] (setting [12]), 1.37. Besides, the fluorescence slope is -0.446 (inactive) in assay [5] and 0.00501 (inactive) in assay [7]. Besides, in [6], the NADPH fluorescence slope was -9.4e-05 (inactive). The compound was classed as inactive in assay [8].

The record behind these values is PubChem BioAssay.
